Assays:
[1] = AUC (infinity) in rat at 1 mg/kg, iv; type: ADME, organism-based; parameters: time infinity, dose 1 mg/kg, route intravenous; conditions: plasma
Method in brief: (§1)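 Fasted male rats (n = 3) received 1 mg/kg iv or 10 mg/kg po. Jugular vein blood was drawn with a heparinized syringe at pre-dose and 2 (iv only), 5, 15 and 30 min, and 1, 2, 4, 6 and 8 h. Plasma was obtained by centrifugation at 4 °C and stored at −80 °C. AUC, Cmax, T1/2, Vss and CL came from the plasma concentration–time course. BA was derived from dose-normalized AUCpo/AUCiv.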

[2] = AUC (infinity) in rat at 10 mg/kg, po; type: ADME, organism-based; parameters: time infinity, dose 10 mg/kg, route oral; conditions: plasma; method in brief: as §1
[3] = Total clearance in rat at 1 mg/kg, iv; type: ADME, organism-based; parameters: dose 1 mg/kg, route intravenous; conditions: in vivo; method in brief: as §1
[4] = Cmax in rat at 10 mg/kg, po; type: ADME, organism-based; parameters: dose 10 mg/kg, route oral; conditions: in vivo; method in brief: as §1
[5] = Half life in rat at 1 mg/kg, iv; type: ADME, organism-based; parameters: dose 1 mg/kg, route intravenous; conditions: in vivo; method in brief: as §1
[6] = Half life in rat at 10 mg/kg, po; type: ADME, organism-based; parameters: dose 10 mg/kg, route oral; conditions: in vivo; method in brief: as §1
[7] = Volume of distribution at steady state in rat at 1 mg/kg, iv; type: ADME, organism-based; parameters: dose 1 mg/kg, route intravenous; conditions: in vivo, read-out: Vdss; method in brief: as §1
[8] = Oral bioavailability in rat at 10 mg/kg; type: ADME, organism-based; conditions: in vivo; method in brief: as §1
[9] = target: Prostaglandin E2 receptor EP2 subtype (Mus musculus, UniProt Q62053); experiment: Displacement of [3H]PGE2 from mouse prostaglandin EP2 receptor expressed in CHO cells after 60 mins by liquid scintillation counting; type: cell-based
Method in brief: (§2)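 Membranes came from CHO cells stably expressing mEP1, EP2, EP3 or EP4. They were incubated with 2.5 nM [3H]PGE2 and graded test concentrations in 10 mM KH2PO4–KOH (1 mM EDTA, 10 mM MgCl2, 100 mM NaCl, pH 6.0) at room temperature, 20 min for EP1 and 60 min for EP2–4. Reactions were filtered on GF/B, washed with ice-cold buffer, and counted by scintillation. IC50 came by regression, with Ki via Cheng–Prusoff.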

[10] = target: T1, Prostaglandin E2 receptor EP3 subtype (Mus musculus, UniProt P30557); experiment: Displacement of [3H]PGE2 from mouse prostaglandin EP3alpha receptor expressed in CHO cells after 60 mins by liquid scintillation counting; type: cell-based; method in brief: as §2
T1 sequence (P30557 whole entry): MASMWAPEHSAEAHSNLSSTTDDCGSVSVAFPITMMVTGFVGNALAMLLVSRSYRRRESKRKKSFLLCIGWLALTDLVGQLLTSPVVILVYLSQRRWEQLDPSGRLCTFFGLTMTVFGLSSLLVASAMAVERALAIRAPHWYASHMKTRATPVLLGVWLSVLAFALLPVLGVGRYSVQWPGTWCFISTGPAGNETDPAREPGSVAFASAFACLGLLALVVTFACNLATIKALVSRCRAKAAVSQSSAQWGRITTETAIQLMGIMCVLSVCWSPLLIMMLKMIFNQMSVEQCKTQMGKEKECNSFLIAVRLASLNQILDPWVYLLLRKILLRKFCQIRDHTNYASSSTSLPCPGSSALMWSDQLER

[11] = target: Prostaglandin E2 receptor EP4 subtype (Mus musculus, UniProt P32240); experiment: Displacement of [3H]PGE2 from mouse prostaglandin EP4 receptor expressed in CHO cells after 60 mins by liquid scintillation counting; type: cell-based; method in brief: as §2
[12] = target: T2, Prostaglandin D2 receptor (Mus musculus, UniProt P70263); experiment: Antagonist activity at mouse prostanoid DP receptor expressed in CHO cells assessed as inhibition of PGD2-induced intracellular cAMP production; type: functional, cell-based
T2 sequence (P70263 whole entry): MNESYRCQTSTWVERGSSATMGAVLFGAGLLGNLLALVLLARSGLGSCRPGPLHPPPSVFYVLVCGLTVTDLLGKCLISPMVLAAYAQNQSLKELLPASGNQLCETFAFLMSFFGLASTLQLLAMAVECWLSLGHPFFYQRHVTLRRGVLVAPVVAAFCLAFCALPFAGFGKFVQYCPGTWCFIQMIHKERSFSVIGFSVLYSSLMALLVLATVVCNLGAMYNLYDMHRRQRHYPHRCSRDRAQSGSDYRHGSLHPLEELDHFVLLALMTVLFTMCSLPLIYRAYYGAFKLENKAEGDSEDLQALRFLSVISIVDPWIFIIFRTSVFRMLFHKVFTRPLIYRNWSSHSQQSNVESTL
Method in brief: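 CHO-mDP cells were seeded at 1×10^5 cells/well and grown 2 days. They were preincubated about 10 min at 37 °C in MEM with 2 µM diclofenac, then about 10 min in MEM with 0.1% BSA, 1 mM IBMX and 2 µM diclofenac. Test compounds at various concentrations plus 10 nM PGD2 were then added for 10 min at 37 °C. Reactions were stopped with 10% TCA, extracted with tri-n-octylamine/chloroform, and cAMP was measured by EIA.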

[13] = target: Prostaglandin F2-alpha receptor (Mus musculus, UniProt P43117); experiment: Displacement of [3H]PGF2alpha from mouse prostanoid FP receptor expressed in CHO cells after 60 mins by liquid scintillation counting; type: cell-based
Method in brief: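 CHO-mFP membranes were incubated with 2.5 nM [3H]PGF2α and varied test concentrations in 10 mM KH2PO4–KOH, 1 mM EDTA, 10 mM MgCl2, 100 mM NaCl, pH 6.0, for 60 min at room temperature. Samples were then filtered on GF/B, washed with ice-cold phosphate/NaCl buffer, and counted by scintillation. IC50 came from the regression curve, and Ki = IC50/(1+[L]/Kd).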

[14] = target: T2, Prostaglandin D2 receptor; experiment: Displacement of [3H]PGD2 from mouse prostanoid DP receptor expressed in CHO cells after 20 mins by liquid scintillation counting
[15] = target: T3, Prostaglandin E2 receptor EP1 subtype (Mus musculus, UniProt P35375); experiment: Displacement of [3H]PGE2 from mouse prostaglandin EP1 receptor expressed in CHO cells after 20 mins by liquid scintillation counting
T3 sequence (P35375 whole entry): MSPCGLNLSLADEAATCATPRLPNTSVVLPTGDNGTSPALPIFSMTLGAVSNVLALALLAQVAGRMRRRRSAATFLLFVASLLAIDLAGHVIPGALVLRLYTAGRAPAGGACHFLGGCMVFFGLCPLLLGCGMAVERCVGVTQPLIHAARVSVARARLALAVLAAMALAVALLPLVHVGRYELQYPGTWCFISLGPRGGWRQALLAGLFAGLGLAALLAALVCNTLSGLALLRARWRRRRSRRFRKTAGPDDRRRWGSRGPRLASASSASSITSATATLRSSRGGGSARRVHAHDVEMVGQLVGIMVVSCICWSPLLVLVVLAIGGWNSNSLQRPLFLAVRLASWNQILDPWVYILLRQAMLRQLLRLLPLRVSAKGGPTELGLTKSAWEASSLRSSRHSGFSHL

Prostacyclin receptor = Prostacyclin receptor (Homo sapiens, UniProt P43119); experiment: Displacement of [3H]Iloprost from human prostanoid IP receptor expressed in CHO cells after 30 mins by liquid scintillation counting
Thromboxane A2 receptor = target: T4, Thromboxane A2 receptor (Homo sapiens, UniProt P21731); experiment: Displacement of [3H]-SQ29548 from human prostanoid TP receptor expressed in CHO cells after 30 mins by liquid scintillation counting
T4 sequence (P21731 whole entry): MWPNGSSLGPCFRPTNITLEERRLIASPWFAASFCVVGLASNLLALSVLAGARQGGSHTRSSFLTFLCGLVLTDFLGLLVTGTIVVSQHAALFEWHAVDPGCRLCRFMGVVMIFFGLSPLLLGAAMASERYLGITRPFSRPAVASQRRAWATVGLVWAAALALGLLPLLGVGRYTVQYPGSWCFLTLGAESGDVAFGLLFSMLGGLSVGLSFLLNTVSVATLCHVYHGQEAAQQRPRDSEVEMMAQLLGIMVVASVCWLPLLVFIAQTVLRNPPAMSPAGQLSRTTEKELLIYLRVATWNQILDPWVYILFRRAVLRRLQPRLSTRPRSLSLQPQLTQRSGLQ

[16] = target: T3, Prostaglandin E2 receptor EP1 subtype; experiment: Displacement of [3H]PGE2 from mouse prostaglandin EP1 receptor expressed in CHO cells after 60 mins by liquid scintillation counting; type: cell-based

Chain of Prostacyclin receptor (P43119 whole entry): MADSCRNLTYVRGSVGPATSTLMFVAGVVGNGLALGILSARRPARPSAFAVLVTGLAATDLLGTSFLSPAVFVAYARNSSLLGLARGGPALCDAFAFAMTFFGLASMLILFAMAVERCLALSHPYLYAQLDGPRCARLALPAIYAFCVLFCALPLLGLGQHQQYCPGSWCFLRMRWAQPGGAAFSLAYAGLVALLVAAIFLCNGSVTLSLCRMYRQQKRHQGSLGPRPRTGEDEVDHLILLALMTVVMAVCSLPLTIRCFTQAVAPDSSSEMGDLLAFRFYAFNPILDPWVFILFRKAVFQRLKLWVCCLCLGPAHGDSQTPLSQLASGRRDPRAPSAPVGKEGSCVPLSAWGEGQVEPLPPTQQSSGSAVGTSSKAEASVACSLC
Chain of Prostaglandin E2 receptor EP2 subtype (Q62053 whole entry): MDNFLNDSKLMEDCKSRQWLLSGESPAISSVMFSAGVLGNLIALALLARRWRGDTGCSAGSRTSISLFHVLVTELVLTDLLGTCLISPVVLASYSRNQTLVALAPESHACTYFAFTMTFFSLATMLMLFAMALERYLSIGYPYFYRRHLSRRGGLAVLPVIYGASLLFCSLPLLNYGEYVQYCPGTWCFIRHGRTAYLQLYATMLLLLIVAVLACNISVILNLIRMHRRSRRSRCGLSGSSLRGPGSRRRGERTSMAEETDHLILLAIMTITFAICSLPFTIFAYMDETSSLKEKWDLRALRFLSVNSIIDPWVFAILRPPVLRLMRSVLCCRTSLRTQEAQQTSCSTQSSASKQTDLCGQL
Chain of Prostaglandin F2-alpha receptor (P43117 whole entry): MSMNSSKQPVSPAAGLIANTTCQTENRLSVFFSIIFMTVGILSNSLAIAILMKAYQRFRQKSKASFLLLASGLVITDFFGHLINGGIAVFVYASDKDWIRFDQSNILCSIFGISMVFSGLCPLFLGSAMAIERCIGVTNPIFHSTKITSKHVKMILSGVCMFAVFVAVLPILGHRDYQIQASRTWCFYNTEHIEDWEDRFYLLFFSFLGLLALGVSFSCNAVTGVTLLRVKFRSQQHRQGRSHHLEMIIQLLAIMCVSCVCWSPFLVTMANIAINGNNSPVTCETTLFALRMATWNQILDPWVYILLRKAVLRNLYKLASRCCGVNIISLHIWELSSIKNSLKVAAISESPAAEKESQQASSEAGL
Chain of Prostaglandin E2 receptor EP4 subtype (P32240 whole entry): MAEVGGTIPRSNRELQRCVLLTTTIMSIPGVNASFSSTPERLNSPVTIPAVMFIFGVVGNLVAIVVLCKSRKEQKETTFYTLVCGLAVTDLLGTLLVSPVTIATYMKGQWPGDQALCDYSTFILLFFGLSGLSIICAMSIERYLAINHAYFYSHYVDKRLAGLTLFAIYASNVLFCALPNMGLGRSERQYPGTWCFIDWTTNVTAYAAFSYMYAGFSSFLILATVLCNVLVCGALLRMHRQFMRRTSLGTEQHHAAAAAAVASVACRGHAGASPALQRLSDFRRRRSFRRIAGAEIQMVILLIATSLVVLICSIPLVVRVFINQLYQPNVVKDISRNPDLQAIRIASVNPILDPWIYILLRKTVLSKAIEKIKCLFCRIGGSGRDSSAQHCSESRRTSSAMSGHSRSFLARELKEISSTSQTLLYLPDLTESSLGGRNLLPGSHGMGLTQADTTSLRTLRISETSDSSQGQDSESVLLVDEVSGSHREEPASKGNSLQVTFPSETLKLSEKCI

Structure (SMILES) | Ki [9] | Ki [10] | Ki [11] | IC50 [12] | Ki [14] | Ki [15] | Ki (Prostacyclin receptor) | further results
Cc1cc2c(CC(=O)O)cccc2n1C(=O)c1ccc(OC[C@@H]2CN(C)c3ccccc3O2)cc1 |  |  |  |  |  |  |  | AUC(0-inf) [1]: 7200 ng·h/mL; AUC(0-inf) [2]: 24300 ng·h/mL; clearance [3]: 2.4 mL/min/kg; Cmax [4]: 3500 ng/mL; half-life [5]: 9.8 h; half-life [6]: 5.4 h; Vd [7]: 1.8 L/kg; bioavailability [8]: 34%
Cc1cc(CC(=O)O)cc(NC(=O)c2ccc(OC[C@@H]3CN(C)c4ccccc4O3)cc2C)c1 | 62 nM | > 10000 nM | 670 nM | 3.4 nM | 8.4 nM | > 10000 nM | 3500 nM | Ki [13]: > 10000 nM; Ki (Thromboxane A2 receptor): > 10000 nM
COc1ccc(NC(=O)c2ccc(OC[C@@H]3CN(C)c4ccccc4O3)cc2C)cc1CC(=O)O |  |  |  | 20 nM | 24 nM |  |  | 
CN1C[C@@H](COc2ccc(C(=O)Nc3cccc(CC(=O)O)c3)cc2)Oc2ccccc21 | 520 nM | > 10000 nM | > 10000 nM | 220 nM | 310 nM | 2100 nM | 6400 nM | AUC(0-inf) [1]: 670 ng·h/mL; AUC(0-inf) [2]: 8000 ng·h/mL; clearance [3]: 25 mL/min/kg; Cmax [4]: 4900 ng/mL; half-life [5]: 0.27 h; half-life [6]: 1.8 h; Vd [7]: 0.22 L/kg; bioavailability [8]: 119%
CN1C[C@@H](COc2ccc(C(=O)Nc3cc(CC(=O)O)ccc3Cl)c(Cl)c2)Oc2ccccc21 | 44 nM | > 10000 nM | > 10000 nM | 4.3 nM | 13 nM | 6600 nM | 1600 nM | Ki [13]: > 10000 nM; Ki (Thromboxane A2 receptor): > 10000 nM
CN1C[C@@H](COc2ccc(C(=O)Nc3cccc(CC(=O)O)c3)c(Cl)c2)Oc2ccccc21 |  |  |  | 20 nM | 16 nM |  |  | 
CN1C[C@@H](COc2ccc(C(=O)Nc3cc(CC(=O)O)ccc3F)c(Cl)c2)Oc2ccccc21 | 22 nM | > 10000 nM | > 10000 nM | 7.4 nM | 17 nM |  | > 10000 nM | Ki [16]: > 10000 nM; Ki [13]: > 10000 nM; Ki (Thromboxane A2 receptor): > 10000 nM
CN1C[C@@H](COc2ccc(NC(=O)c3cccc(CC(=O)O)c3)cc2)Oc2ccccc21 | 3500 nM | > 10000 nM | > 10000 nM |  | 5300 nM | > 10000 nM | > 10000 nM | 
CN1C[C@@H](COc2ccc(C(=O)Nc3ccc(F)c(CC(=O)O)c3)c(Cl)c2)Oc2ccccc21 |  |  |  | 50 nM | 25 nM |  |  | 
Cc1ccc(NC(=O)c2ccc(OC[C@@H]3CN(C)c4ccccc4O3)cc2Cl)cc1CC(=O)O |  |  |  | 3.9 nM | 17 nM |  |  | 
CN1C[C@@H](COc2ccc(C(=O)N(C)c3cccc(CC(=O)O)c3)cc2)Oc2ccccc21 | 5300 nM | 1700 nM | > 10000 nM |  | 760 nM | > 10000 nM | > 10000 nM | 
CN1C[C@@H](COc2ccc(S(=O)(=O)Nc3cccc(CC(=O)O)c3)cc2)Oc2ccccc21 | 2300 nM | 210 nM | 140 nM |  | 430 nM | 2700 nM | 4600 nM | 
Cc1cc(OC[C@@H]2CN(C)c3ccccc3O2)ccc1C(=O)Nc1cccc(CC(=O)O)c1C |  |  |  | 28 nM | 59 nM |  |  | 
Cc1ccc(NC(=O)c2ccc(OC[C@@H]3CN(C)c4ccccc4O3)cc2C)cc1CC(=O)O |  |  |  | 6.1 nM | 11 nM |  |  | 
Cc1cc(OC[C@@H]2CN(C)c3ccccc3O2)ccc1C(=O)Nc1cccc(CC(=O)O)c1 |  | > 10000 nM | > 10000 nM | 3.3 nM | 18 nM | > 10000 nM | 3600 nM | Ki [13]: > 10000 nM; Ki (Thromboxane A2 receptor): > 10000 nM
Cc1cc(OC[C@@H]2CN(C)c3ccccc3O2)ccc1C(=O)Nc1cc(F)cc(CC(=O)O)c1 |  |  |  | 5.6 nM | 7.4 nM |  |  | 
Cc1cc(OC[C@@H]2CN(C)c3ccccc3O2)ccc1C(=O)Nc1cc(CC(=O)O)ccc1Cl |  |  |  |  | 7.7 nM |  |  | 
COc1ccc(NC(=O)c2ccc(OC[C@@H]3CN(C)c4ccccc4O3)cc2Cl)cc1CC(=O)O |  |  |  | 41 nM | 36 nM |  |  | 
CCN(C(=O)c1ccc(OC[C@@H]2CN(C)c3ccccc3O2)cc1)c1cccc(CC(=O)O)c1 | > 10000 nM | 700 nM | > 10000 nM |  | 770 nM | 1300 nM | 2900 nM | 
Cc1cc(OC[C@@H]2CN(C)c3ccccc3O2)ccc1C(=O)Nc1cc(CC(=O)O)ccc1F |  |  |  | 1.8 nM | 19 nM |  |  | 
Cc1cc(OC[C@@H]2CN(C)c3ccccc3O2)ccc1C(=O)Nc1ccc(F)c(CC(=O)O)c1 |  |  |  | 1.2 nM | 15 nM |  |  | 
Cc1cc(CC(=O)O)cc(NC(=O)c2ccc(OC[C@@H]3CN(C)c4ccccc4O3)cc2Cl)c1 |  |  |  | 5.4 nM | 12 nM |  |  | 
Cc1ccc(CC(=O)O)cc1NC(=O)c1ccc(OC[C@@H]2CN(C)c3ccccc3O2)cc1Cl |  |  |  | 6 nM | 26 nM |  |  | 

From ChEMBL document CHEMBL1817571, “Design and synthesis of new prostaglandin D₂ receptor antagonists” (Bioorg Med Chem, 2011)
